# Assay outcomes (PubChem)
# Sampled rows, rich in hits. Any-hit rate of the full collection: about 8.8%.
# S1P1 ag-PAM: S1P1 agonists and agonism potentiators, primary screen, cell-based, primary and confirmation screens, CRE-bla reporter; Sphingosine 1-phosphate receptor 1 (Homo sapiens), P21453; S1P1 CRE-bla cells, forskolin, beta-lactamase FRET, potentiator mode; S1P1 agonist co-added at EC20, 2 nM; 100% = saturating reference agonist, 0% = basal; activation, % at 9.5 µM; hit rate 0.57% among 56,000; AID 449, 2006;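 active = activation above a cutoff set at the mean activation of all tested compounds plus 3 SD, cut at about 54% in these data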;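 note: forskolin at 4 µM as EC80 and the EC20 agonist is SEW2871; 100% = SEW2871 at its EC100 plus forskolin at EC80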
# Target sequence (P21453 whole entry, looked up): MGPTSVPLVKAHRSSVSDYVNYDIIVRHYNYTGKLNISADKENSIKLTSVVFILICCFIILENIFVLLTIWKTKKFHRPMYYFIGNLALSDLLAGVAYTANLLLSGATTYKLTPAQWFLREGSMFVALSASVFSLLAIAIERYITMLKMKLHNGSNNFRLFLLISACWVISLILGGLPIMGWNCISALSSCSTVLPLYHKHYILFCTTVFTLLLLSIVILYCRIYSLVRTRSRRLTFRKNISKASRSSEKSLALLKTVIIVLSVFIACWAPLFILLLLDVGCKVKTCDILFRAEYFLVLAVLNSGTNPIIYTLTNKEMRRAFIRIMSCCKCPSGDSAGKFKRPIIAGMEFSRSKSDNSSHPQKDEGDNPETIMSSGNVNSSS
# SF-1 act: activators of human SF-1, primary screen, cell-based, CHO-K1, Gal4-SF-1 LBD, luciferase luminescence | Steroidogenic factor 1 (Homo sapiens), Q13285 | CHO-K1 Gal4-SF-1 LBD luciferase reporter; % increase over DMSO SF-1-specific signal | activation, % at 10 µM | hit rate 1.9% among 65,000 | AID 522, 2006;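 active = activation above the mean activation of all tested compounds plus 3 SD, cut at about 50% in these data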
#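 Material: CHO-K1 cells with Gal4–hSF-1 LBD chimera plus Gal4-driven luciferase / Input: 4,000 CHO-K1 cells per well / Incubation: compound exposure 20 h at 37 °C / Signal: luminescence read 15 min after SteadyLite luciferase reagent, after room-temperature equilibration / Read-out: percent activation versus DMSO / Benchmarks: DMSO negative control and −SF1 background wells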
# RORA act: activators of orphan receptor RORA, primary screen, cell-based, luminescence | Nuclear receptor ROR-alpha (Homo sapiens), P35398 | CHO-K1 Gal4-RORA LBD luciferase reporter; percent increase over mock-subtracted basal signal | activation, % at 10 µM | hit rate 1.5% among 65,000;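 active = activation above the mean of all tested compounds plus 3 SD, cut at about 49% in these data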;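 note: 0% = DMSO-treated RORA cells and 100% = added signal equal to DMSO minus mock-transfected cells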
# M1 ag: M1 muscarinic receptor agonists, primary screen, CHO-M1 cells, Fluo-4 calcium, agonist mode | Fluo-4 calcium fluorescence; active compounds read high | B-score at 10 µM | hit rate 3% among 64,000 | AID 626, 2007;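 active = fluorescence rise, raw or as B-score row- and column-corrected plate score, outside the 99.7% band of its plate's samples, either direction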
# S1P3 agonist: human S1P3 receptor agonists, primary screen, cell-based, primary and confirmation, NFAT-BLA reporter. Sphingosine 1-phosphate receptor 3 (Homo sapiens), Q99500. S1P3 NFAT-BLA reporter cells, agonism, FRET ratio; relative to 1 µM S1P, basal subtracted. activation, % at 4.5 µM. hit rate 0.1% among 60,000. AID 373, 2006;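 active = activation above the screen-wide mean plus 3 SD, cut at about 4.5% in these data, passing the limit was not always enough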
#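 Material: Human S1P3 NFAT-BLA reporter CHO cells | Incubation: Overnight plating, 4 h compound 37 °C, 2 h substrate RT | Signal: FRET β-lactamase substrate fluorescence, excitation 405 nm, 460/535 nm emission ratio, background-subtracted | Compound: 4.5 µM final, single dose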
# M1 antag: antagonists of rat M1 muscarinic receptor; Muscarinic acetylcholine receptor M1 (Rattus norvegicus), P08482; CHO-M1 cells, Fluo-4 calcium, ACh EC80 antagonist mode; active compounds read low; B-score at 10 µM; hit rate 3.4% among 64,000;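 active = calcium fluorescence response, raw or row-and-column corrected B-score, differing from the plate sample mean either way at a set confidence level, mostly lower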
# Active calls of the source: *; x = not tested or not shown.
SMILES,S1P1 ag-PAM,SF-1 act,RORA act,M1 ag,S1P3 agonist,M1 antag
Cc1nc(/N=C\N(C)C)sc1C(=O)Nc1ccccc1,-22,8,52*,-0.12,-1,-0.58
c1ccc2c(c1)oc1c(NCc3ccc4c(c3)OCO4)ncnc12,90*,6,11,5.7*,0,-1.7
Cc1cc(NC(=O)CSc2cn(C)c3ccccc23)no1,-23,-18,-15,1.1,-1,0.00036
CC(C)Oc1ccc(-c2nn(-c3ccccc3)cc2/C=c2\sc3ncnn3c2=O)cc1,-8,-22,1,33*,0,-0.8
Cc1n[nH]c(C)c1S(=O)(=O)N1CCN(C(=O)c2ccco2)CC1,-10,-4,-25,-0.33,0,0.34
c1ccc(C(Cc2nc(-c3ccncc3)no2)c2ccccc2)cc1,x,-30,-38,-1.2,42*,-0.058
Cc1nnc2ccc(N3CCN(C(=O)c4ccccc4)CC3)nn12,-16,-14,7,-0.69,-1,-0.96
O=C(Cn1ncc2c(=O)oc3ccccc3c21)N1CCN(C(=O)c2ccco2)CC1,-5,-8,-9,-0.35,-2,-0.51
COc1ccc(-n2nnc3c(SCC(=O)NCC4CCCO4)ncnc32)cc1 (stereo not given),28,-9,-20,0.77,-1,-0.8
O=C(CNC(=O)c1ccccc1C(=O)O)c1ccccc1,-20,56*,29,-0.015,0,0.078
O=C(CSc1nnc(-c2c[nH]c3ccccc23)o1)N(Cc1ccccc1)c1ccc(F)cc1,107*,-1,8,-1.5,5,0.019
Cc1nnc(SCC(=O)NC(C)c2ccccc2)[nH]c1=O (stereo not given),x,-10,6,0.78,0,1.8
Cc1noc(C(=O)N2CC3(C)CC2CC(C)(C)C3)c1Cl (stereo not given),-11,15,5,-1.8,0,0.04
O=C(CCN1C(=O)c2ccccc2S1(=O)=O)Nc1nc2c(s1)CCCC2,10,16,40,-0.21,0,-0.33
CCn1c(NC(=O)Nc2ccccc2OC)nc2ccccc21,x,3,20,-0.46,x,0.32
Cc1noc(C)c1CSCC(=O)N1CCN(c2ccc(F)cc2)CC1,6,-26,-18,-0.39,-1,0.19
O=c1c2ccccc2nc2c3ccccc3c(N3CCOCC3)nn12,-62,8,-6,2.8*,-1,-1.2
Cc1ccc(C)c(N(CC(N)=O)S(C)(=O)=O)c1,x,-18,7,0.067,0,2.1*
O=C(c1cc(-c2ccc(Cl)c(Cl)c2)on1)N1CCCC1,-24,46,60*,-0.18,-1,0.67
CCN1CCN(CC(O)COc2ccc(C(C)=O)cc2)CC1 (stereo not given),2,-9,-27,-1.4,-1,-0.0022
CCCCCC(C(=O)O)C(C)CC(=O)NC1CCCCC1 (stereo not given),-7,-2,-7,0.45,-1,-0.3
COc1ccc(N(CC(=O)Nc2ccc(C)cn2)S(=O)(=O)c2c(C)noc2C)cc1,13,-1,-9,2.8,-1,-0.3
COc1ccc(-c2cn3c(C)c(C(=O)N4CCCc5ccccc54)sc3n2)cc1,70*,-14,13,0.041,-2,0.011
CC(C)(C)n1ncc2c(=O)n(CC(=O)NCc3ccco3)cnc21,-6,50*,38,-0.17,-1,1
CCOC(=O)c1sc(=NC(=O)c2cccc(OC)c2)n(C)c1C,-35,57*,33,0.0033,0,-0.24
SMILES,S1P1 ag-PAM,SF-1 act,RORA act,M1 ag,S1P3 agonist,M1 antag
Cc1cc(/C=c2/sc3nc4ccccc4n3c2=O)c(C)n1-c1ccccn1,101*,-85,-87,-0.087,-1,-0.31
Cc1ccc2oc(Nc3nc(C)cc(C)n3)nc2c1,-28,22,52*,-0.29,0,-0.049
O=C(OCC(=O)c1c[nH]c2ccccc12)c1ccco1,-10,26,8,-0.036,0,-0.042
CCC(O)CNc1nc(-n2nc(C)cc2C)nc2sc3c(c12)CCCC3 (stereo not given),-50,-6,33,-0.035,1,1
COc1ccc(N2CCN(C(=O)c3ccc4nc(N5CCCCC5)sc4c3)CC2)cc1,-17,31,68*,0.27,0,0.24
N#CC1=C(N)C(C#N)(C#N)C(c2cccnc2)C2CCCC=C12 (stereo not given),12,-7,-10,7.9*,0,1.4
COC(=O)c1ccccc1NC(=O)Cn1c(SC)c(F)cnc1=O,-9,-5,22,0.28,0,1*
O=C1CC(c2ccco2)CC2=C1C=Nc1ccccc1N2 (stereo not given),1,-8,3,-0.069,-1,0.052
Cn1c(=O)c2c(nc(Oc3ccccn3)n2C)n(C)c1=O,5,-6,-4,-0.24,-2,-0.016
CCC(=O)Nc1c(C#N)c2nc3ccccc3nc2n1-c1ccc(C)cc1,15,15,4,4.3*,1,0.42
Cc1cccc(OCC(O)Cn2c(NCc3cccnc3)nc3c2c(=O)[nH]c(=O)n3C)c1 (stereo not given),-2,-14,28,-0.44,-1,0.017
COc1ccc(CCNS(=O)(=O)c2ccc3c(c2)OCCO3)cc1OC,x,-6,6,-1.2,x,0
COc1cccc(Cn2nnc(C(=O)NCc3ccccc3Cl)c2N)c1,-3,7,-6,-0.48,-1,-2.1
O=C(O)CCCCCNC(=O)CCn1cnc2ccccc2c1=O,0,-10,10,-0.084,-1,0.16
O=C(CCc1nc2ccccc2[nH]1)N1CCN(C(=O)c2ccco2)CC1,-19,-4,8,-0.41,0,0.76
Cc1ccc(C(=O)Nc2ncc(Cc3ccc(F)cc3)s2)o1,-10,119*,16,-0.2,-1,-0.85
O=C(Nc1nccs1)c1ccc(NC(=O)c2ccco2)cc1,x,56*,53*,-0.88,x,-0.32
O=C(CCSc1nnc(-c2ccco2)o1)Nc1ccc(Cl)cc1,15,10,-7,-1.3,-1,-0.43
COCc1c(C)cc(C)c(/C=N/O)c1C,-5,-21,-9,-1.6,-1,12*
COc1ccc(S(=O)(=O)N2Cc3ccccc3CC2C(=O)Nc2nccs2)cc1OC (stereo not given),x,71*,18,1.2,0,-0.14
CC(C)C1Nc2ccc(S(N)(=O)=O)cc2C2C=CCC21 (stereo not given),x,1,-2,2.1*,-1,-0.039
